Like-named read-outs stand apart in the source and are kept apart here. Marks after values point to notes of the source that are not given here.
Assays:
Relaxivity = format: physicochemical; details: 100 mM phosphate buffer, pH 7.4, ambient temperature (~25 °C); saturation recovery; assessed in duplicate
[1] = cited from earlier work
[2] = calculated at 25 °C; cited from earlier work
NIH/3T3 cells = experiment: MR imaging and T1 analysis of labelled cells; format: cell-based; details: 1.0 mM, 4 h, washes at 1 hour intervals, T1-weighted, 14.1 T
[3] = Determination of τm by 17O transverse relaxation rate measurements; format: physicochemical; details: variable temperature 17O NMR at 54 MHz, 15–20 mM, pH 7.40; calculated at 25 °C
[4] = In vitro cleavage by disulfide exchange with GSH; format: physicochemical; details: 1.0 mM in DPBS, 37 °C, 4 h; GSH at 4 times the contrast agent; HPLC-MS ion count
Procedure, shortened: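 Disulfide-linked Gd(III)-DTPA–octaarginine test compound was incubated with increasing GSH (0.25 to 4 equivalents) in 1.0 mM DPBS. Start times were staggered so each sample had 4 h at 37 °C before LC-MS. Separation used a C18 column (4.6 × 250 mm, 5 µm) at 1.0 mL/min with a water/MeCN gradient of 0–60% MeCN over 40 min. Total ion counts of the GSH-exchange product and of the starting material were compared.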

Row | Compound | Relaxivity, 600 MHz (14.1 T) (Relaxivity) [mM⁻¹ s⁻¹] | q (number of bound water molecules) [1] | τm (mean residence lifetime of coordinated water) [2] | MR image intensity after leaching (NIH/3T3 cells) | τm (mean residence lifetime of coordinated water) [3] [ns] | Completeness of disulfide cleavage at 4:1 GSH [4]
1 | O=C([O-])CN1CCN(CC(=O)[O-])CCN(CC(=O)O)CCN(CC(=O)[O-])CC1.[Gd+3] [Gd(III)-DOTA] | 2.12 | 1.2 ^d | 243 ^e ns | – | – | –
2 | Gd(III)-DOTA-SS-Arg8 [compound 3] | 3.52 | – | – | little loss of signal intensity | 840 | –
3 | O=C([O-])CN(CCN(CC(=O)[O-])CC(=O)O)CCN(CC(=O)[O-])CC(=O)O.[Gd+3] [Gd(III)-DTPA] | 2.09 | 1.2 ^d | 303 ^e ns | – | – | –
4 | Gd(III)-DTPA-SS-Arg8 [compound 4] | 3.46 | – | – | little loss of signal intensity | 1327 | complete cleavage is not obtainable

— PMC2650427 (Bioconjugate chemistry, 2008)
